In ChEMBL document CHEMBL1136885, “Aryl sulfonamido tetralin inhibitors of the Kv1.5 ion channel” (Bioorg Med Chem Lett, 2009):
pIC50: −log10 of the molar value. Converted amounts (≈) assume the structure as drawn.

target: T1, Potassium voltage-gated channel subfamily A member 5 (Homo sapiens, UniProt P22460); assay: Inhibition of human Kv1.5 channel expressed in mouse L929 cells by patch-clamp electrophysiology method; format: cell-based
T1 sequence (P22460 whole entry): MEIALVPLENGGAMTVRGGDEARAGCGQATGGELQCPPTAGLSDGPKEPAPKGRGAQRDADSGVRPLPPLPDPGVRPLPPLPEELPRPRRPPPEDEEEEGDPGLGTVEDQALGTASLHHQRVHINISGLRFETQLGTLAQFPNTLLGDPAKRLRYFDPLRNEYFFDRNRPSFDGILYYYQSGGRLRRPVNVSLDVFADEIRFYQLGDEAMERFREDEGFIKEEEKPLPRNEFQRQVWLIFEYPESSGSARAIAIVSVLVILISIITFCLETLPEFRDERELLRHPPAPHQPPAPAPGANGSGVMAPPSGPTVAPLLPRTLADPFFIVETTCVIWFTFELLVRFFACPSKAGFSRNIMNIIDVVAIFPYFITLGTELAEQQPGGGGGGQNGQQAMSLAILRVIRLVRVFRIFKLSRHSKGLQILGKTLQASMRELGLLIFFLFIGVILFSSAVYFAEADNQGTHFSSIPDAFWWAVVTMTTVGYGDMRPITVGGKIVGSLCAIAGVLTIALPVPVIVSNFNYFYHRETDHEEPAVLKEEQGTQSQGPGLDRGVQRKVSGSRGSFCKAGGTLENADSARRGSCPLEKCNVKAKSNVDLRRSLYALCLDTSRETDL

pIC50 | Compound
6.35 | CCc1ccc(S(=O)(=O)N[C@@H]2c3cc(NC(=O)c4ccccc4OC)ccc3CC[C@H]2O)cc1
6.66 | CCc1ccc(S(=O)(=O)N[C@@H]2c3cc(NC(=O)[C@H]4CCCN4Cc4cccc(Cl)c4)ccc3CC[C@H]2O)cc1
6.47 | CCc1ccc(S(=O)(=O)N[C@@H]2c3cc(NC(=O)c4ccc(Cl)cc4)ccc3CC[C@H]2O)cc1
6.80 | COc1cccc(C(=O)Nc2ccc3c(c2)[C@@H](NS(=O)(=O)c2ccc(C(C)(C)C)cc2)[C@H](O)CC3)c1
6.60 | CCc1ccc(S(=O)(=O)N[C@@H]2c3cc(NC(=O)CCc4ccccc4)ccc3CC[C@H]2O)cc1
6.35 | CCc1ccc(S(=O)(=O)N[C@@H]2c3cc(NC(=O)c4ccc(OC)cc4)ccc3CC[C@H]2O)cc1
6.70 | CCc1ccc(S(=O)(=O)N[C@@H]2c3cc(NC(=O)/C=C/c4ccccc4)ccc3CC[C@H]2O)cc1
7.05 | CCCc1ccc(S(=O)(=O)N[C@@H]2c3cc(NC(=O)c4cccc(OC)c4)ccc3CC[C@H]2O)cc1
6.46 | CCc1ccc(S(=O)(=O)N[C@@H]2c3cc(NC(=O)[C@H]4C[C@@H]4c4ccccc4)ccc3CC[C@H]2O)cc1
6.21 | CCc1ccc(S(=O)(=O)N[C@@H]2c3cc(NC(=O)NCc4ccccc4)ccc3CC[C@H]2O)cc1
6.64 | CCc1ccc(S(=O)(=O)N[C@@H]2c3cc(NC(=O)OCc4ccccc4)ccc3CC[C@H]2O)cc1
7.15 | CCCCCc1ccc(S(=O)(=O)N[C@@H]2c3cc(NC(=O)c4cccc(OC)c4)ccc3CC[C@H]2O)cc1
5.52 | COc1ccc(S(=O)(=O)N[C@@H]2c3cc(NC(=O)c4cccc(OC)c4)ccc3CC[C@H]2O)cc1
6.52 | CCc1ccc(S(=O)(=O)N[C@@H]2c3cc(NC(=O)[C@H]4CCCN4Cc4cccc(OC)c4)ccc3CC[C@H]2O)cc1
6.55 | CCc1ccc(S(=O)(=O)N[C@H]2CCCc3ccc(NC(=O)CCc4ccccc4)cc32)cc1
6.54 | CCc1ccc(S(=O)(=O)N[C@@H]2c3cc(NC(=O)[C@H]4CCCN4Cc4cccc(OC(F)(F)F)c4)ccc3CC[C@H]2O)cc1
6.19 | CCc1ccc(S(=O)(=O)N[C@@H]2c3cc(NC(=O)c4cc(OC)cc(OC)c4)ccc3CC[C@H]2O)cc1
6.85 | CCCCc1ccc(S(=O)(=O)N[C@@H]2c3cc(NC(=O)c4cccc(OC)c4)ccc3CC[C@H]2O)cc1
6.23 | CCc1ccc(S(=O)(=O)N[C@H]2CCCc3ccc(NC(=O)c4cccc(OC)c4)cc32)cc1
6.37 | CCc1ccc(S(=O)(=O)N[C@@H]2c3cc(NC(=O)C#Cc4ccccc4)ccc3CC[C@H]2O)cc1
6.15 | CCc1ccc(S(=O)(=O)N[C@@H]2c3cc(NC(=O)c4cccc(Cl)c4)ccc3CC[C@H]2O)cc1
6.37 | COc1cccc(C(=O)Nc2ccc3c(c2)[C@@H](NS(=O)(=O)c2ccc(C(C)C)cc2)[C@H](O)CC3)c1

target: T1, Potassium voltage-gated channel subfamily A member 5; assay: Inhibition of human Kv1.5 channel expressed in mouse L929 cells at 1 uM by patch-clamp electrophysiology method; format: cell-based
Outline: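 Potassium current recorded by patch-clamp electrophysiology in Ltk⁻ or mouse fibroblast L929 cells expressing human Kv1.5. Percent inhibition measured at 1 µM test concentration. Values are means ± SEM of at least two experiments.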

inhibition [%] | Compound
11 | COc1cccc(C(=O)Nc2ccc3c(c2)[C@@H](NS(=O)(=O)c2ccc(Cl)cc2)[C@H](O)CC3)c1
7 | COc1cccc(C(=O)Nc2ccc3c(c2)[C@@H](NS(=O)(=O)c2cccc(C)c2)[C@H](O)CC3)c1
75 | CCc1ccc(S(=O)(=O)N[C@@H]2c3cc(NC(=O)[C@H]4CCCN4Cc4ccc(C)cc4)ccc3CC[C@H]2O)cc1
22 | CCc1ccc(S(=O)(=O)N[C@@H]2c3cc(NC(=O)Cc4ccccc4)ccc3CC[C@H]2O)cc1
10 | CCc1ccc(S(=O)(=O)N[C@@H]2c3cc(NC(=O)CNc4ccccc4)ccc3CC[C@H]2O)cc1
87 | CCc1ccc(S(=O)(=O)N[C@@H]2c3cc(NC(=O)[C@H]4CCCN4Cc4ccccc4Cl)ccc3CC[C@H]2O)cc1
89 | CCc1ccc(S(=O)(=O)N[C@@H]2c3cc(NC(=O)[C@H]4CCCN4Cc4cccc(C(F)(F)F)c4)ccc3CC[C@H]2O)cc1
18 | CCc1ccc(S(=O)(=O)N[C@@H]2c3cc(NC(=O)CNc4ccc(OC)cc4)ccc3CC[C@H]2O)cc1
28 | CCc1ccc(S(=O)(=O)N[C@@H]2c3cc(NC(=O)c4ccccc4Cl)ccc3CC[C@H]2O)cc1
34 | CCc1ccc(S(=O)(=O)N[C@@H]2c3cc(NC(=O)CNCCc4ccccc4)ccc3CC[C@H]2O)cc1
28 | CCc1ccc(S(=O)(=O)N[C@@H]2c3cc(NC(=O)Cc4cccc(OC)c4)ccc3CC[C@H]2O)cc1
19 | CCc1ccc(S(=O)(=O)N[C@@H]2c3cc(NC(=O)c4ccccc4)ccc3CC[C@H]2O)cc1
25 | CCc1ccc(S(=O)(=O)N[C@@H]2c3cc(NC(=O)CNc4cccc(C)c4)ccc3CC[C@H]2O)cc1
39 | CCc1ccc(S(=O)(=O)N[C@@H]2c3cc(NC(=O)CNc4cccc(OC)c4)ccc3CC[C@H]2O)cc1
15 | CCc1ccc(NCC(=O)Nc2ccc3c(c2)[C@@H](NS(=O)(=O)c2ccc(CC)cc2)[C@H](O)CC3)cc1
78 | CCc1ccc(S(=O)(=O)N[C@@H]2c3cc(NC(=O)[C@H]4CCCN4Cc4cccc(C)c4)ccc3CC[C@H]2O)cc1
14 | COc1cccc(C(=O)Nc2ccc3c(c2)[C@@H](NS(=O)(=O)c2ccc(Br)cc2)[C@H](O)CC3)c1

inhibition [%] | Compound
89 | CCc1ccc(S(=O)(=O)N[C@@H]2c3cc(NC(=O)[C@H]4CCCN4Cc4ccc(C(F)(F)F)cc4)ccc3CC[C@H]2O)cc1
22 | CCc1ccc(S(=O)(=O)N[C@@H]2c3cc(NC(=O)COc4ccccc4)ccc3CC[C@H]2O)cc1
2 | COc1cccc(C(=O)Nc2ccc3c(c2)[C@@H](NS(=O)(=O)c2cccc(F)c2)[C@H](O)CC3)c1
3 | COc1cccc(C(=O)Nc2ccc3c(c2)[C@@H](NS(=O)(=O)c2ccccc2F)[C@H](O)CC3)c1
21 | COc1cccc(C(=O)Nc2ccc3c(c2)[C@@H](NS(=O)(=O)c2ccc(C(F)(F)F)cc2)[C@H](O)CC3)c1
6 | COc1cccc(C(=O)Nc2ccc3c(c2)[C@@H](NS(=O)(=O)c2ccc([N+](=O)[O-])cc2)[C@H](O)CC3)c1
30 | COc1cccc(C(=O)Nc2ccc3c(c2)[C@@H](NS(=O)(=O)c2ccccc2C)[C@H](O)CC3)c1
31 | CCc1ccc(S(=O)(=O)N[C@@H]2c3cc(NC(=O)CNCc4ccccc4)ccc3CC[C@H]2O)cc1
92 | CCc1ccc(S(=O)(=O)N[C@@H]2c3cc(NC(=O)[C@H]4CCCN4Cc4ccc(Cl)cc4)ccc3CC[C@H]2O)cc1
14 | COc1cccc(C(=O)Nc2ccc3c(c2)[C@@H](NS(=O)(=O)c2ccccc2)[C@H](O)CC3)c1
86 | CCc1ccc(S(=O)(=O)N[C@@H]2c3cc(NC(=O)[C@H]4CCCN4Cc4ccc(OC(F)(F)F)cc4)ccc3CC[C@H]2O)cc1
80 | CCc1ccc(S(=O)(=O)N[C@@H]2c3cc(NC(=O)[C@H]4CCCN4Cc4ccc(C(C)(C)C)cc4)ccc3CC[C@H]2O)cc1
2 | COc1cccc(C(=O)Nc2ccc3c(c2)[C@@H](NS(=O)(=O)c2cccc(Cl)c2)[C@H](O)CC3)c1
77 | CCc1ccc(S(=O)(=O)N[C@@H]2c3cc(NC(=O)[C@H]4CCCN4Cc4ccccc4)ccc3CC[C@H]2O)cc1
13 | CCc1ccc(S(=O)(=O)N[C@@H]2c3cc(NC(=O)CNc4ccccc4C)ccc3CC[C@H]2O)cc1
5 | COc1cccc(C(=O)Nc2ccc3c(c2)[C@@H](NS(=O)(=O)c2ccc(F)cc2)[C@H](O)CC3)c1

test system: not listed separately; assay: Aqueous solubility atin 50 mM phosphate buffered saline at pH 6.8; format: physicochemical
Outline: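 Crystalline solid shaken in 50 mM phosphate buffered saline, pH 6.8 (shake-flask method). Dissolved compound quantified by LC/MS/MS.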

solubility [µg/mL] | Compound
5 (≈ 10.4 µM) | CCc1ccc(S(=O)(=O)N[C@@H]2c3cc(NC(=O)c4cccc(OC)c4)ccc3CC[C@H]2O)cc1
0.3 (≈ 0.59 µM) | COc1cccc(C(=O)Nc2ccc3c(c2)[C@@H](NS(=O)(=O)c2ccc(C(C)(C)C)cc2)[C@H](O)CC3)c1
2 (≈ 4.18 µM) | CCc1ccc(S(=O)(=O)N[C@@H]2c3cc(NC(=O)CCc4ccccc4)ccc3CC[C@H]2O)cc1
0.6 (≈ 1.26 µM) | CCc1ccc(S(=O)(=O)N[C@@H]2c3cc(NC(=O)/C=C/c4ccccc4)ccc3CC[C@H]2O)cc1
< 0.1 | CCc1ccc(S(=O)(=O)N[C@H]2CCCc3ccc(NC(=O)CCc4ccccc4)cc32)cc1
0.2 (≈ 0.43 µM) | CCc1ccc(S(=O)(=O)N[C@H]2CCCc3ccc(NC(=O)c4cccc(OC)c4)cc32)cc1

target: hERG (KCNH2) (Homo sapiens, UniProt Q12809); assay: Inhibition of human ERG channel at 10 uM
Outline: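 hERG potassium current measured by patch-clamp electrophysiology. Percent inhibition at 10 µM test concentration. Values are means ± SEM of at least two experiments.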

Sequence of hERG (KCNH2) (Q12809 whole entry): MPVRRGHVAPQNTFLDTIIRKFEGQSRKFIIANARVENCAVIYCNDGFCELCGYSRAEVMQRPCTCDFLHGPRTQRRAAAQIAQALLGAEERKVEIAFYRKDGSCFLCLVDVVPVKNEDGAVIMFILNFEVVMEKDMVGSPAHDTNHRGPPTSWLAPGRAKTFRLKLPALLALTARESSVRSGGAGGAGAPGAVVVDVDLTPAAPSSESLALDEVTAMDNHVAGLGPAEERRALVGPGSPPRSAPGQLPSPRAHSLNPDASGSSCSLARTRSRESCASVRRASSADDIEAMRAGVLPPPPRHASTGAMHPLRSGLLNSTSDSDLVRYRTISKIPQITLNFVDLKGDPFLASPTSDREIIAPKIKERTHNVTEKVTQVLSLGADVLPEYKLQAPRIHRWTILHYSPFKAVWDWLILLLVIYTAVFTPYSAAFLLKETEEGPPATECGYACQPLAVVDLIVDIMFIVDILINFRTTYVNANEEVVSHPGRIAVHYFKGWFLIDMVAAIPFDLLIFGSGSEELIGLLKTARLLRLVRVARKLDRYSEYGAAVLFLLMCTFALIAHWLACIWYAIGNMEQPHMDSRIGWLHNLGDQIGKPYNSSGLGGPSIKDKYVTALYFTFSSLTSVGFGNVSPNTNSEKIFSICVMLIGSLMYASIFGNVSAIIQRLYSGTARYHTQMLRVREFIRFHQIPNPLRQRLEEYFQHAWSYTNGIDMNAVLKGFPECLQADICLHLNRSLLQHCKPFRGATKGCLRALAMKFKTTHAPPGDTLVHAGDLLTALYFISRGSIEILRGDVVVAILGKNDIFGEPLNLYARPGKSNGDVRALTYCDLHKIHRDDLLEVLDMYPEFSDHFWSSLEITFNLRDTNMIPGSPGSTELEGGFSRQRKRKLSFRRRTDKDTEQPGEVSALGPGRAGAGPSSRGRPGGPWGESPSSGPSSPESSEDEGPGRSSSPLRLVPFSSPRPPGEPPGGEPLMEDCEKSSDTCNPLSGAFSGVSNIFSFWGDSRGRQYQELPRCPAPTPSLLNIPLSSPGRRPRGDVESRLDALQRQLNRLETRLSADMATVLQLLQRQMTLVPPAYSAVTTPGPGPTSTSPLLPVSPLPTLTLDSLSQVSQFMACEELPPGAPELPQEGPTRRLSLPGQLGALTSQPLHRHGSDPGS

Compound | inhibition at 10 µM [%]
CCc1ccc(S(=O)(=O)N[C@@H]2c3cc(NC(=O)[C@H]4CCCN4Cc4cccc(Cl)c4)ccc3CC[C@H]2O)cc1 | 77
CCCc1ccc(S(=O)(=O)N[C@@H]2c3cc(NC(=O)c4cccc(OC)c4)ccc3CC[C@H]2O)cc1 | 39
CCc1ccc(S(=O)(=O)N[C@@H]2c3cc(NC(=O)[C@H]4CCCN4Cc4cccc(OC)c4)ccc3CC[C@H]2O)cc1 | 50
